Laboratory results: ChEMBL document CHEMBL1134015 (Bioorg Med Chem Lett, 2001)

Key:
[1] = system: Mus musculus; assay: In vivo anaesthetic activity after intravenous administration in MF-1 mice was determined by loss of righting reflex using probit analysis; assay type: functional
[2] = molecular target: GABA-A receptor; anion channel; assay: Inhibition of [35S]TBPS binding to Gamma-aminobutyric acid A receptor of rat brain membranes; assay type: cell membranes, Membrane
[3] = system: Mus musculus; assay: In vivo anaesthetic activity after intravenous administration in MF-1 mice was determined by loss of righting reflex using probit analysis; Convulsant; assay type: functional, organism-based
[4] = species: Rattus norvegicus; assay: Time to the first 0.25 s burst suppression epoch(onset of anaesthesa) in male Wistar rats; assay type: functional
[5] = species: Rattus norvegicus; assay: Time required to gain the righting reflex in male Wistar rats; assay type: functional, organism-based
[6] = species: Rattus norvegicus; assay: Time taken for 50% decrease in the BSR in male Wistar rats; assay type: functional
[7] = species: Rattus norvegicus; assay: Burst suppression ratio (BSR) profile in male Wistar rats; assay type: functional
Summary of the method: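 Male Wistar rats (218–420 g), with extradural electrodes implanted and at least 7 days recovery, lightly hand-restrained. IV injection over 10 s into a tail vein by computer-controlled infusion pump. […] BSR extracted from EEG. Read-outs: onset (first 0.25 s burst-suppression epoch), time to max BSR, time to 50% BSR decrease, time to regain righting reflex. Mean and SEM.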

[8] = species: Rattus norvegicus; assay: Maximum BSR reached in male Wistar rats; assay type: functional
[9] = species: Rattus norvegicus; assay: Time taken to reach the maximum BSR in male Wistar rats; assay type: functional
[10] = system: GABA-A receptor; anion channel; assay: Inhibition of [35S]TBPS binding to Gamma-aminobutyric acid A (GABA-A) receptor of rat whole brain membranes (inactive); assay type: cell membranes
Summary of the method: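 Rat whole-brain membranes. Inhibition of [35S]TBPS radioligand binding at the GABA-A receptor. […] Means of three experiments.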

SMILES: CC(C)c1cc(CN2CCSCC2)cc(C(C)C)c1N
- HD50 [1]: 22.9 µM/kg
- IC50 [2]: > 100 µM

SMILES: CC(=O)Nc1c(C(C)C)cc(CN2CCOCC2)cc1C(C)C
- HD50 [1]: >282 µM/kg
- IC50 [2]: > 10 µM

SMILES: CC(C)c1cc(CN2CCOCC2)cc(C(C)C)c1
- HD50 [3]: Convulsant
- IC50 [2]: > 30 µM

SMILES: CC(C)c1cc(C(=O)CN2CCSCC2)cc(C(C)C)c1O
- HD50 [1]: 68.5 µM/kg
- IC50 [2]: > 10 µM

SMILES: CC(C)c1cc(CN2CCOCC2)cc(C(C)C)c1O
- Onset time [4]: 16.2 s
- Recovery time [5]: 3.8 min
- HD50 [1]: 32 µM/kg
- Offset time [6]: 1.7 min
- BSR [7]: 51 µM/kg
- IC50 [2]: > 100 µM
- Max BSR [8]: 54.9%
- Time to max. BSR [9]: 40 s

SMILES: CNc1c(C(C)C)cc(CN2CCOCC2)cc1C(C)C
- HD50 [1]: 51 µM/kg
- IC50 [2]: > 100 µM

SMILES: CC(C)c1cc(CN2CCOCC2)cc(C(C)C)c1N(C)C
- HD50 [1]: 83 µM/kg
- IC50 [2]: > 30 µM

SMILES: CCOC(=O)C1CCN(Cc2cc(C(C)C)c(O)c(C(C)C)c2)CC1
- HD50 [1]: 19 µM/kg
- IC50 [2]: 31 µM

SMILES: CCOC(=O)C1CCN(Cc2cc(C(C)C)c(N)c(C(C)C)c2)CC1
- HD50 [1]: 14.4 µM/kg
- IC50 [10]: Not Active

SMILES: CC(C)c1cc(CN2CCOCC2)cc(C(C)C)c1N
- HD50 [1]: 36.5 µM/kg
- IC50 [2]: > 100 µM

SMILES: CC(C)c1cc(CCN2CCOCC2)cc(C(C)C)c1O
- HD50 [1]: 35.8 µM/kg
- IC50 [2]: > 100 µM

SMILES: CC(C)c1cccc(C(C)C)c1O [PROPOFOL]
- Onset time [4]: 13.2 s
- Recovery time [5]: 5.2 min
- HD50 [1]: 68 µM/kg
- Offset time [6]: 1.4 min
- Max BSR [8]: 55%
- Time to max. BSR [9]: 30 s

SMILES: CC(=O)N1CCN(Cc2cc(C(C)C)c(O)c(C(C)C)c2)CC1
- HD50 [1]: 38.8 µM/kg
- IC50 [2]: > 100 µM

SMILES: CC(C)c1cc(CN2CCSCC2)cc(C(C)C)c1O
- HD50 [1]: 25.5 µM/kg
- IC50 [2]: 27.6 µM

SMILES: CC(C)c1cc(CN(C)Cc2ccccc2)cc(C(C)C)c1O
- HD50 [1]: 25.1 µM/kg
- IC50 [2]: > 10 µM
